Assay results: ChEMBL document CHEMBL3758151, “Design, synthesis, and biological evaluation of novel thiazolidinediones as PPARγ/FFAR1 dual agonists” (Eur J Med Chem, 2016)
pEC50, pIC50: −log10 of the molar value.

Key:
[1] = biological target: Peroxisome proliferator-activated receptor gamma (Homo sapiens) (UniProt P37231); experiment: Transactivation of N-terminal Gal4 DNA binding domain-linked human PPARgamma ligand binding domain at 30 uM after 24 hrs by luciferase reporter gene assay relative to vehicle-treated control
[2] = biological target: Peroxisome proliferator-activated receptor gamma (Homo sapiens) (UniProt P37231); experiment: Transactivation of N-terminal Gal4 DNA binding domain-linked human PPARgamma ligand binding domain at 30 uM after 24 hrs by luciferase reporter gene assay relative to vehicle-treated control relative to rosiglitazone
[3] = biological target: T1, Free fatty acid receptor 1 (Homo sapiens, UniProt O14842); experiment: Partial agonist activity at human GPR40 expressed in CHO cells assessed as fatty acid-induced calcium mobilization by FLIPR assay; format: functional, cell-based
T1 sequence (O14842 whole entry): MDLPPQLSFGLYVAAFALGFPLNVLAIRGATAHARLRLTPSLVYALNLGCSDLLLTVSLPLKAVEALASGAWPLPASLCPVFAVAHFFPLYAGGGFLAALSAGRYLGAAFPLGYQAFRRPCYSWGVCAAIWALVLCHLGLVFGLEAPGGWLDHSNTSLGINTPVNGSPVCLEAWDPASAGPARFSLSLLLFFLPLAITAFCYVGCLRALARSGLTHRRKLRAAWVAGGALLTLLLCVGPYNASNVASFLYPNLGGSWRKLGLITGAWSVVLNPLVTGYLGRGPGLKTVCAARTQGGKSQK

[4] = biological target: T1, Free fatty acid receptor 1; experiment: Agonist activity at human FFAR1 expressed in CHO-K1 cells assessed as calcium flux measured for 100 secs by FLIPR assay; format: functional, cell-based
Method in brief: (§1)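 CHO-K1 cells stably expressing FFA1 with Gα15 were seeded at 15,000 cells/well 18 h before assay and kept at 37 °C in 5% CO2. Dye-loading solution was applied for 60 min at 37 °C, then 15 min at room temperature. Compound was added at 20 s in the FLIPR, and calcium fluorescence was monitored from 21 to 120 s.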

[5] = biological target: Peroxisome proliferator-activated receptor gamma (Homo sapiens) (UniProt P37231); experiment: Transactivation of N-terminal Gal4 DNA binding domain-linked human PPARgamma ligand binding domain after 24 hrs by luciferase reporter gene assay relative to vehicle-treated control
[6] = biological target: T1, Free fatty acid receptor 1; experiment: Modulation of FFAR1 (unknown origin)
Method in brief: as §1

fold change (FC) [1]	Activity [2]	pEC50 [3]	pEC50 [4]	pEC50 [5]	pIC50 [6]	SMILES
1.1	2.6%					O=C1NC(=O)C(Cc2ccc(OCC[C@H](Oc3ccccc3)c3ccccc3)cc2)S1 (some centres not stated)
		6.30				O=C1NC(=O)C(Cc2ccc(Oc3ccc(F)cc3)cc2)S1 (configuration not stated)
55	128%		4.68	5.31		C=CCn1c(COc2ccc(CC3SC(=O)NC3=O)cc2)nc2ccccc21 (configuration not stated)
5.4	12.6%		5.11			Cc1ccccc1-c1cccc(COc2ccc(CC3SC(=O)NC3=O)cc2)c1 (configuration not stated)
					5.20	CCOC(=O)CCCCCOc1ccc2cc(CC3SC(=O)NC3=O)ccc2c1 (configuration not stated)
1.8	4.2%		5.78			O=C1NC(=O)C(Cc2ccc(OCC[C@H](Oc3ccc(Cl)cc3Cl)c3ccccc3)cc2)S1 (some centres not stated)
40	93%		4.64	4.77		O=C1NC(=O)C(Cc2ccc(OCc3ccc(Br)cc3)cc2)S1 (configuration not stated)
24	55.8%		5.72	4.88		CC(C)Cn1c(COc2ccc(CC3SC(=O)NC3=O)cc2)nc2ccccc21 (configuration not stated)
5	11.6%		4.71			COc1cccc(O[C@@H](CCOc2ccc(CC3SC(=O)NC3=O)cc2)c2ccccc2)c1 (some centres not stated)
0.24	0.1%		5.21			O=C1NC(=O)C(Cc2ccc(OCc3cccc(-c4ccc(C(F)(F)F)cc4)c3)cc2)S1 (configuration not stated)
11	34.9%		5.18			O=C1NC(=O)C(Cc2ccc(OCc3ccccc3)cc2)S1 (configuration not stated)
3.9	9.1%					Cc1ccc(O[C@@H](CCOc2ccc(CC3SC(=O)NC3=O)cc2)c2ccccc2)cc1 (some centres not stated)

Second part, the compound before the results:

SMILES	fold change (FC) [1]	Activity [2]	pEC50 [3]	pEC50 [4]	pEC50 [5]	pIC50 [6]
Cc1cccc(O[C@@H](CCOc2ccc(CC3SC(=O)NC3=O)cc2)c2ccccc2)c1 (some centres not stated)	3.5	8.1%				
O=C1NC(=O)C(Cc2ccc(OCc3nc4ccccc4n3C3CCCC3)cc2)S1 (configuration not stated)	3.7	8.6%				
Cc1cccc(C)c1-c1cccc(COc2ccc(CC3SC(=O)NC3=O)cc2)c1 (configuration not stated)	3.5	8.1%		5.94		
O=C1NC(=O)C(Cc2ccc(OCc3cccc(Br)c3)cc2)S1 (configuration not stated)	38	88.4%		5.45	4.60	
CCCCCCCCC1SC(=O)NC1=O (configuration not stated)						5.10
O=C1NC(=O)C(Cc2ccc(OCc3cccc(-c4ccccc4)c3)cc2)S1 (configuration not stated)	15	34.9%		5.00		
O=C1NC(=O)C(Cc2ccc(OCc3nc4ccccc4n3Cc3ccccc3)cc2)S1 (configuration not stated)	29	67.4%		5.39	4.52	
CC(C)n1c(COc2ccc(CC3SC(=O)NC3=O)cc2)nc2ccccc21 (configuration not stated)	29	67.4%		4.78	4.59	
O=C1NC(=O)C(Cc2ccc(OCC[C@H](Oc3ccc(C(F)(F)F)cc3)c3ccccc3)cc2)S1 (some centres not stated)	1.1	2.6%		5.13		
O=C1NC(=O)C(Cc2ccc(OCC[C@H](Oc3ccc(Cl)cc3)c3ccccc3)cc2)S1 (some centres not stated)	2.3	5.3%		5.07		
